DAGLB inhibitor: blocks human DAGLB lipase activity | Q8NCG7 | HEK293T DAGLB membrane lysate, EnzChek fluorogenic substrate | inhibition, % at 5.17 µM | 340,000 compounds, 0.059% hits | AID 504411; in the data active means inhibition above about 34%;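 further: 0% = enzyme with vehicle and 100% = wells lacking enzyme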
Target sequence (Q8NCG7 whole entry, looked up): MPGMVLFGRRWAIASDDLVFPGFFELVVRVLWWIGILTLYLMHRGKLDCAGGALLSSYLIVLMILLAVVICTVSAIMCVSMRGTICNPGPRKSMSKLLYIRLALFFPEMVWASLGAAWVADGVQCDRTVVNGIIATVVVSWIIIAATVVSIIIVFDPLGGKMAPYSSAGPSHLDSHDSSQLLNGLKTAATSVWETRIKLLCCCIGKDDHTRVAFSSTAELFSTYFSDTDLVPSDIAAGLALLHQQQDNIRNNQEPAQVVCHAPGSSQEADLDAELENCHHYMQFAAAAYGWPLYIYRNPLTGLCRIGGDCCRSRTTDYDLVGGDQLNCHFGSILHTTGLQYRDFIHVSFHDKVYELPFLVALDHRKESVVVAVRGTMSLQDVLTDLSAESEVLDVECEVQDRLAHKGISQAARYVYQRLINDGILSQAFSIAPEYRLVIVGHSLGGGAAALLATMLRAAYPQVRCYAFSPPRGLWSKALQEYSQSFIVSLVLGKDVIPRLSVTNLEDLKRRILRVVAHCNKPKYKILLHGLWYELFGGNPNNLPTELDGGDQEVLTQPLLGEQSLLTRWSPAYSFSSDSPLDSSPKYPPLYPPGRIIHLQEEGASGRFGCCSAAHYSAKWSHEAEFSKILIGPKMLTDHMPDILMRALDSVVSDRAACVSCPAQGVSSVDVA
HTRA1 inhibitor: inhibitors of human serine peptidase HTRA1; recombinant HTRA1, FP-rhodamine activity-based probe, fluorescence polarization; inhibition, % at 5.96 µM; 340,000 compounds, 0.5% hits; AID 504803; in the data active means inhibition above about 36%;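 further: 0% = enzyme with DMSO and 100% = wells lacking enzyme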
SIAE primary: blocks human sialic acid acetylesterase | SIAE FP-Rh probe binding, fluorescence polarization | inhibition, % at 9.66 µM | 370,000 compounds, 0.69% hits;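 active means inhibition above a cutoff: mean of compounds within the control limits plus 3 SD of those, cut at about 17% in these data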;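 further: 0% = plate median of compound wells and 100% = probe without SIAE protein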
TCR CD3 inh: human TCR-CD3 binding inhibition; TAMRA-labeled TCR probe fluorescence, biochemical; inhibition, % at 9.4 µM; AID 651800; 360,000 compounds, 0.37% hits; in the data active means inhibition above about 19%;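 further: recombinant mutant TCR 2C K166C tagged with TAMRA read by polarization; 0% = receptor in buffer alone and 100% = receptor with positive control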
ABHD4 inh: inhibitors of mouse ABHD4; purified mABHD4, FP-Rh probe fluorescence polarization; inhibition, % at 8.92 µM; 370,000 compounds, 0.54% hits; AID 720543;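 active means inhibition exceeding the mean over every tested compound plus 3 SD, cut at about 30% in these data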;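 further: 0% = plate median of compound wells and 100% = S159A mutant with DMSO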
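Assay system: mABHD4 protein; medium: HEPES pH 7.0, NaCl, Pluronic buffer; dosing: 8.92 µM, single dose; schedule: 45 min + 60 min at 25 °C; signal: FP readout, ex 525 nm / em 598 nm; read-out: normalized percent inhibition of probe labeling; repeats: single replicate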
SIAE inh conf: confirmation of human SIAE inhibitors. shares compounds with SIAE primary. SIAE FP-Rh activity-based probe, fluorescence polarization. inhibition, % at 9.66 µM. 2,300 compounds, 13% hits;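 active means mean inhibition of the replicates above the hit cutoff set in the primary screen, cut at about 17% in these data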;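 further: 0% = SIAE with DMSO and probe and 100% = probe without SIAE; inhibitors lower polarization as more probe stays unbound to SIAE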
Starred values were filed as active, the others as inactive; . = no result shown. An excerpt weighted towards active compounds, which were near 1.5% of everything screened.

SMILES	DAGLB inhibitor	HTRA1 inhibitor	SIAE primary	TCR CD3 inh	ABHD4 inh	SIAE inh conf
CC1CCCCN1C(=O)c1ccc(CNC(=O)c2cccc(Br)c2)cc1 (configuration not stated)	.	.	-6	.	-4	.
CCOC(=O)C1=C(C(=O)OCC)C2N(Cc3ccc(C#N)cc3)c3ccccc3[C@@]23C[C@@H](C(=O)OC)N(S(=O)(=O)c2ccc(OC)cc2)C3=N1 (some centres not stated)	.	.	-6	-13	-13	.
C[C@@H]1CN([C@H](C)CO)C(=O)c2cc(NS(=O)(=O)c3ccccc3)ccc2O[C@@H](C)CCCCO[C@@H]1CN(C)Cc1ccccc1	.	.	4	1	-4	.
CC(C)c1[nH]nc2c1C(c1ccc(Br)cc1)NC2=O (configuration not stated)	.	.	0	6	-1	.
CN(C)CCCN1CC(=O)N2CCc3ccc(Br)cc3C2CC1=O (configuration not stated)	.	.	2	-1	-12	.
COC(=O)c1cc(-c2cccc(C(C)C)c2)c(=O)n2c1CCC2	.	.	-3	.	-6	.
CS(=O)(=O)N(Cc1ccc(C(=O)NCCSCc2ccco2)cc1)c1ccccc1	0	-6	18*	9	1	-3
CCn1cnc2c(oc3ccccc32)c1=O	-2	-8	20*	0	-4	1
Cc1c(N=Nc2ccc(O)cc2)c(=O)n(-c2ccccc2)n1C	0	-1	1	6	-4	.
CC(=O)c1ccccc1NC(=O)COC(=O)CCCN1C(=O)c2cccc3cccc(c23)C1=O	-2	-3	19*	6	0	3
Cc1nc2ccccc2c(=O)n1/N=C/c1cc(Br)ccc1O	-2	-1	5	8	6	.
Cc1cccc(Cl)c1NC(=O)N(C)c1ccccc1	.	.	1	1	-2	.
N#CC1=C2N=C(N)c3ccccc3N2C2=C(C(=O)CCC2)C1c1ccccc1F (configuration not stated)	1	2	5	-3	6	.
COC(=O)COc1ccc(-c2nn(C)c(=O)c3ccccc23)cc1	3	3	20*	0	-3	2
CS(=O)(=O)N(CC(=O)NCCSC1CCCCC1)c1cccc(F)c1	-1	0	18*	-2	8	1
COc1ccc(C=NNC(=O)Cc2cc(=O)[nH][nH]2)c(OC)c1	.	.	3	.	7	.
COC(=O)c1[nH]c2ccc(Cl)cc2c1NC(=O)CN1CCC(C(N)=O)CC1	.	.	22*	-2	5	-5
Cc1cccc[n+]1C1C(c2ccc([N+](=O)[O-])cc2)C(C#N)=C(C(=C=[N-])C#N)NC1(O)C1CC1 (configuration not stated)	4	14	40*	-12	10	0
COc1ccc(-c2csc(NC(=O)Nc3ccccc3)n2)cc1	-2	13	44*	-5	-2	14
Nc1nc(C(F)(F)F)cc(=O)[nH]1	-3	5	21*	0	-1	-2
S=C(Nc1ccc(Cl)cc1)N1CCN(Cc2ccccc2)CC1	-2	-9	18*	-6	-2	6
COc1cc(NC(=O)[C@@H](Cc2ccccc2)NC(=O)[C@H]2O[C@@H](n3ccc(=O)[nH]c3=O)[C@H](O)[C@@H]2O)cc(OC)c1OC	.	.	-6	-2	-1	.
COC(=O)[C@]1(CC(C)C)NC=C(C(=O)c2ccccc2)[C@@H]1c1cccc(C(F)(F)F)c1	.	.	-1	0	-4	.
c1ccc2[nH]c(CN3CCN(c4ncnc5c4oc4ccccc45)CC3)nc2c1	0	-6	20*	-9	6	-5
O=C(NO)c1cc(OCC(F)(F)F)ccc1OCC(F)(F)F	2	10	2	-3	10	.
SMILES	DAGLB inhibitor	HTRA1 inhibitor	SIAE primary	TCR CD3 inh	ABHD4 inh	SIAE inh conf
COc1ccc(CNc2ncc(-c3ccc(F)cc3)n2C)c2ccccc12	1	-14	18*	4	15	8
Cn1c(-c2ccc([N+](=O)[O-])cc2)nc2ccccc21	-3	2	-4	-7	-4	.
O=C1CN(C(=O)CSc2ccccn2)c2ccccc2N1	2	4	9	2	5	.
O=C(Nc1nc(-c2ccccc2)cs1)c1cccc([N+](=O)[O-])c1	-5	-28	19*	7	-17	-65
Cc1nn(Cc2ccc(Cl)cc2Cl)c(C)c1NC(=O)C1C2CCC(O2)C1C(=O)O (configuration not stated)	-1	-5	20*	4	0	3
O=C(Nc1ccccc1)/C(=C/c1cccnc1)NC(=O)c1ccco1	0	2	20*	3	6	3

Screens (PubChem)
